Results published in PMC11382121 (Molecular Metabolism, 2024).

Assays:
humans = details: exposure levels capable of fully blocking the GIPR; cited from earlier work
[1] = system: HFD-induced obese cynomolgus monkeys; test: Efficacy study in obese non-human primates; type: in vivo, M. fascicularis; details: 42-day daily SC treatment
[2] = Pharmacokinetics in Göttingen minipigs; type: in vivo; details: female, minipig, plasma, sc, 3 nmol/kg
Procedure, shortened: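 Two female Göttingen minipigs (30–35 kg) per test compound, each given a single SC dose of 3 nmol/kg (0.04 mL/kg) in the inguinal fold or behind the ear. Up to 10 blood samples were drawn via an ear-vein central venous catheter to 129 h into chilled EDTA tubes. Plasma (2000 RCF, 15 min, 4 °C) was frozen and assayed by LC-MS/MS. Half-life came from a one-phase exponential decay fit.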

In the case of CC[C@H](C)[C@H](NC(=O)[C@H](CO)NC(=O)[C@H](Cc1ccc(O)cc1)NC(=O)[C@H](CC(=O)O)NC(=O)[C@H](CO)NC(=O)[C@@H](NC(=O)[C@H](Cc1ccccc1)NC(=O)[C@@H](NC(=O)CNC(=O)[C@@H](N)CCC(=O)O)[C@@H](C)O)[C@@H](C)CC)C(=O)N[C@@H](C)C(=O)N[C@@H](CCSC)C(=O)N[C@@H](CC(=O)O)C(=O)N[C@@H](CCCCN)C(=O)N[C@H](C(=O)N[C@@H](Cc1c[nH]cn1)C(=O)N[C@@H](CCC(N)=O)C(=O)N[C@@H](CCC(N)=O)C(=O)N[C@@H](CC(=O)O)C(=O)N[C@@H](Cc1ccccc1)C(=O)N[C@H](C(=O)N[C@@H](CC(N)=O)C(=O)N[C@@H](Cc1c[nH]c2ccccc12)C(=O)N[C@@H](CC(C)C)C(=O)N[C@@H](CC(C)C)C(=O)N[C@@H](C)C(=O)N[C@@H](CCC(N)=O)C(=O)N[C@@H](CCCCN)C(N)=O)C(C)C)[C@@H](C)CC [GIP(3–30)NH2], the “nausea, comfort or other side effects” value (humans) is listed as “no alterations in nausea, comfort, or any other side effects”.
For CCCCCCCCCCCCCCCC(=O)N[C@@H](CCC(=O)NCCCC[C@H](NC(=O)[C@H](C)NC(=O)[C@H](C)NC(=O)[C@H](CCC(N)=O)NC(=O)CNC(=O)[C@H](CCC(=O)O)NC(=O)[C@H](CC(C)C)NC(=O)[C@H](Cc1ccc(O)cc1)NC(=O)[C@H](CO)NC(=O)[C@H](CO)NC(=O)[C@@H](NC(=O)[C@H](CC(=O)O)NC(=O)[C@H](CO)NC(=O)[C@@H](NC(=O)[C@H](Cc1ccccc1)NC(=O)[C@@H](NC(=O)CNC(=O)[C@H](CCC(=O)O)NC(=O)[C@H](C)NC(=O)[C@@H](N)Cc1cnc[nH]1)[C@@H](C)O)[C@@H](C)O)C(C)C)C(=O)N[C@@H](CCC(=O)O)C(=O)N[C@@H](Cc1ccccc1)C(=O)N[C@H](C(=O)N[C@@H](C)C(=O)N[C@@H](Cc1c[nH]c2ccccc12)C(=O)N[C@@H](CC(C)C)C(=O)N[C@H](C(=O)N[C@@H](CCCNC(=N)N)C(=O)NCC(=O)N[C@@H](CCCNC(=N)N)C(=O)NCC(=O)O)C(C)C)[C@@H](C)CC)C(=O)O [Liraglutide], the “tolerability / side effects” value [1] was “one NHP in the liraglutide monotreatment group that stopped eating and drinking”.
In the case of CC[C@H](C)[C@H](NC(=O)[C@H](CC(C)C)NC(=O)[C@H](Cc1c[nH]c2ccccc12)NC(=O)[C@H](CCC(N)=O)NC(=O)[C@@H](NC(=O)[C@H](Cc1ccccc1)NC(=O)[C@H](C)NC(=O)[C@H](CCCCNC(=O)COCCOCCNC(=O)COCCOCCNC(=O)CC[C@H](NC(=O)CCCCCCCCCCCCCCCCCCC(=O)O)C(=O)O)NC(=O)[C@H](CCC(N)=O)NC(=O)[C@H](C)NC(=O)[C@@H](NC(=O)[C@H](CCCCN)NC(=O)[C@H](CC(=O)O)NC(=O)[C@H](CC(C)C)NC(=O)C(C)(C)NC(=O)[C@@H](NC(=O)[C@H](CO)NC(=O)[C@H](Cc1ccc(O)cc1)NC(=O)[C@H](CC(=O)O)NC(=O)[C@H](CO)NC(=O)[C@@H](NC(=O)[C@H](Cc1ccccc1)NC(=O)[C@@H](NC(=O)CNC(=O)[C@H](CCC(=O)O)NC(=O)C(C)(C)NC(=O)[C@@H](N)Cc1ccc(O)cc1)[C@@H](C)O)[C@@H](C)O)[C@@H](C)CC)[C@@H](C)CC)C(C)C)C(=O)N[C@@H](C)C(=O)NCC(=O)NCC(=O)N1CCC[C@H]1C(=O)N[C@@H](CO)C(=O)N[C@@H](CO)C(=O)NCC(=O)N[C@@H](C)C(=O)N1CCC[C@H]1C(=O)N1CCC[C@H]1C(=O)N1CCC[C@H]1C(=O)N[C@@H](CO)C(N)=O [Tirzepatide], the AUC(0-inf) [2] is reported as 4.12 µM·h and the half-life [2] is reported as 83 h.
